Source: ChEMBL document CHEMBL1143313, “Synthesis of novel 4,6-di(substituted)amino-1,2-dihydro-1,3,5-triazine derivatives as topical antiseptic agents” (2009)

What was measured:
Format in all cases: functional
Staphylococcus aureus [1] = assay: Antibacterial activity against Staphylococcus aureus 209PJC after 24 hrs
Method in brief: (§1)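 Value is the minimal inhibitory concentration (MIC) against the test organism, read after 24 h of incubation.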

Staphylococcus aureus [2] = assay: Antibacterial activity against methicillin-resistant Staphylococcus aureus 97-115 after 24 hrs
Method in brief: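 Read-out is the minimal inhibitory concentration (MIC), taken after 24 h incubation with the test organism.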

Escherichia coli [3] = assay: Antibacterial activity against Escherichia coli NIHJ JC-2 after 24 hrs; method in brief: as §1
Pseudomonas aeruginosa [4] = assay: Antibacterial activity against Pseudomonas aeruginosa PAO1; method in brief: as §1
Escherichia coli [5] = assay: Bactericidal activity against Escherichia coli NIHJ JC-2 preincubated for 1 min before addition of growth medium measured after 40 to 48 hrs
Escherichia coli [6] = assay: Bactericidal activity against Escherichia coli NIHJ JC-2 preincubated for 3 mins before addition of growth medium measured after 40 to 48 hrs
Escherichia coli [7] = assay: Bactericidal activity against Escherichia coli NIHJ JC-2 preincubated for 5 mins before addition of growth medium measured after 40 to 48 hrs
Pseudomonas aeruginosa [8] = assay: Bactericidal activity against Pseudomonas aeruginosa PAO1 preincubated for 1 min before addition of growth medium measured after 40 to 48 hrs
Pseudomonas aeruginosa [9] = assay: Bactericidal activity against Pseudomonas aeruginosa PAO1 preincubated for 3 mins before addition of growth medium measured after 40 to 48 hrs
Pseudomonas aeruginosa [10] = assay: Bactericidal activity against Pseudomonas aeruginosa PAO1 preincubated for 5 mins before addition of growth medium measured after 40 to 48 hrs
Staphylococcus aureus [11] = assay: Bactericidal activity against Staphylococcus aureus 209PJC preincubated for 1 min before addition of growth medium measured after 40 to 48 hrs
Staphylococcus aureus [12] = assay: Bactericidal activity against Staphylococcus aureus 209PJC preincubated for 3 mins before addition of growth medium measured after 40 to 48 hrs
Staphylococcus aureus [13] = assay: Bactericidal activity against Staphylococcus aureus 209PJC preincubated for 5 mins before addition of growth medium measured after 40 to 48 hrs
Staphylococcus aureus [14] = assay: Bactericidal activity against methicillin-resistant Staphylococcus aureus 97-115 preincubated for 1 min before addition of growth medium measured after 40 to 48 hrs
Method in brief: (§2)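 Read-out is the minimal bactericidal concentration (MBC), taken after 1, 3 and 5 min contact of compound with the test organism.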

Staphylococcus aureus [15] = assay: Bactericidal activity against methicillin-resistant Staphylococcus aureus 97-115 preincubated for 3 mins before addition of growth medium measured after 40 to 48 hrs; method in brief: as §2
Staphylococcus aureus [16] = assay: Bactericidal activity against methicillin-resistant Staphylococcus aureus 97-115 preincubated for 5 mins before addition of growth medium measured after 40 to 48 hrs; method in brief: as §2

| Structure (SMILES) | MIC (Staphylococcus aureus [1]) | MIC (Staphylococcus aureus [2]) | MIC (Escherichia coli [3]) | MIC (Pseudomonas aeruginosa [4]) | MBC (Escherichia coli [5]) | MBC (Escherichia coli [6]) | MBC (Escherichia coli [7]) | MBC (Pseudomonas aeruginosa [8]) | MBC (Pseudomonas aeruginosa [9]) | MBC (Pseudomonas aeruginosa [10]) | MBC (Staphylococcus aureus [11]) | MBC (Staphylococcus aureus [12]) | MBC (Staphylococcus aureus [13]) | MBC (Staphylococcus aureus [14]) | MBC (Staphylococcus aureus [15]) | MBC (Staphylococcus aureus [16]) |
| --- | --- | --- | --- | --- | --- | --- | --- | --- | --- | --- | --- | --- | --- | --- | --- | --- |
| CC(=O)O.CCCCCCCCCCNC1=NC(C)(C)NC(NCc2ccc(C)cc2)=N1 | 0.8 µg/mL | 0.8 µg/mL | 100 µg/mL | 100 µg/mL | – | – | – | – | – | – | – | – | – | – | – | – |
| CCCCCCCCCCNC1=NC(C)(C)NC(NCCc2ccc(OC)cc2)=N1.Cl | 0.4 µg/mL | 0.8 µg/mL | 50 µg/mL | 50 µg/mL | 3.1 µg/mL | 1.6 µg/mL | 1.6 µg/mL | 3.1 µg/mL | 3.1 µg/mL | 1.6 µg/mL | 50 µg/mL | 12.5 µg/mL | 6.3 µg/mL | 25 µg/mL | 6.3 µg/mL | 6.3 µg/mL |
| CC(=O)O.CCCCCCCCNC1=NC(C)(C)NC(NCCCC)=N1 | 1.6 µg/mL | 3.1 µg/mL | 25 µg/mL | 50 µg/mL | 50 µg/mL | 25 µg/mL | 12.5 µg/mL | 50 µg/mL | 25 µg/mL | 12.5 µg/mL | 25 µg/mL | 12.5 µg/mL | 6.3 µg/mL | 25 µg/mL | 12.5 µg/mL | 12.5 µg/mL |
| CC(=O)O.CCCCCCCCCCNC1=NC(C)(C)NC(NCc2ccccc2)=N1 | 0.4 µg/mL | 0.4 µg/mL | 12.5 µg/mL | 25 µg/mL | 25 µg/mL | 12.5 µg/mL | 6.3 µg/mL | 3.1 µg/mL | 3.1 µg/mL | 1.6 µg/mL | 6.3 µg/mL | 6.3 µg/mL | 6.3 µg/mL | 12.5 µg/mL | 6.3 µg/mL | 6.3 µg/mL |
| CC(=O)O.CCCCCCCCNC1=NC(C)(C)NC(NCc2ccccc2)=N1 | 0.8 µg/mL | 1.6 µg/mL | 12.5 µg/mL | 25 µg/mL | 12.5 µg/mL | 6.3 µg/mL | 6.3 µg/mL | 25 µg/mL | 12.5 µg/mL | 12.5 µg/mL | 25 µg/mL | 12.5 µg/mL | 6.3 µg/mL | > 50 µg/mL | 50 µg/mL | 50 µg/mL |
| CC(=O)O.CCCCCCCCCCNC1=NC(C)(C)NC(Nc2ccccc2)=N1 | 0.4 µg/mL | 0.4 µg/mL | 12.5 µg/mL | 100 µg/mL | – | – | – | – | – | – | – | – | – | – | – | – |
| CCCCCCCCCNC1=NC(C)(C)NC(NCc2ccc(OC)cc2)=N1.CS(=O)(=O)O | 0.8 µg/mL | 1.6 µg/mL | 25 µg/mL | 50 µg/mL | 12.5 µg/mL | 6.3 µg/mL | 3.1 µg/mL | 25 µg/mL | 12.5 µg/mL | 12.5 µg/mL | 6.3 µg/mL | 6.3 µg/mL | 3.1 µg/mL | > 100 µg/mL | > 100 µg/mL | > 100 µg/mL |
| CC(=O)O.CCCCCCCCCCNC1=NC(C)(C)NC(NCc2ccc(OC)cc2)=N1 | 0.4 µg/mL | 0.8 µg/mL | 25 µg/mL | 50 µg/mL | 12.5 µg/mL | 6.3 µg/mL | 6.3 µg/mL | 12.5 µg/mL | 3.1 µg/mL | 3.1 µg/mL | 12.5 µg/mL | 6.3 µg/mL | 3.1 µg/mL | 25 µg/mL | 6.3 µg/mL | 6.3 µg/mL |
| CC(=O)O.CCCCCCCCCNC1=NC(C)(C)NC(NCc2ccc(C)cc2)=N1 | 0.8 µg/mL | 0.8 µg/mL | 25 µg/mL | 50 µg/mL | 6.3 µg/mL | 1.6 µg/mL | 1.6 µg/mL | 12.5 µg/mL | 3.1 µg/mL | 3.1 µg/mL | 6.3 µg/mL | 3.1 µg/mL | 3.1 µg/mL | 25 µg/mL | 12.5 µg/mL | 12.5 µg/mL |
| CC(=O)O.CCCCCCCCNC1=NC(NCCC)=NC(C)(C)N1 | 1.6 µg/mL | 6.3 µg/mL | 100 µg/mL | 100 µg/mL | – | – | – | – | – | – | – | – | – | – | – | – |
| CC(=O)O.CCCCCCCCNC1=NC(NCCCCC)=NC(C)(C)N1 | 1.6 µg/mL | 1.6 µg/mL | 25 µg/mL | 25 µg/mL | 12.5 µg/mL | 6.3 µg/mL | 6.3 µg/mL | 6.3 µg/mL | 3.1 µg/mL | 3.1 µg/mL | 3.1 µg/mL | 3.1 µg/mL | 3.1 µg/mL | 6.3 µg/mL | 3.1 µg/mL | 3.1 µg/mL |
| CC(=O)O.CCCCCCCCCCCNC1=NC(C)(C)NC(NCc2ccc(OC)cc2)=N1 | 0.4 µg/mL | 0.8 µg/mL | 100 µg/mL | 100 µg/mL | – | – | – | – | – | – | – | – | – | – | – | – |
